Measured values from ChEMBL document CHEMBL4316597, “Design, Synthesis, and Biological Evaluation of Itaconic Acid Derivatives as Potential Anti-Influenza Agents” (J Med Chem, 2019).
The source made the active and inactive calls. No cut-off for these calls is given here.

How the values were obtained:
[1] = Cytotoxicity against MDCK cells assessed as cell death after 72 hrs by MTT assay; type: cell-based, Canis lupus familiaris; conditions: dog
Outline: (§1)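 MDCK or RD cells at 2 × 10^4/well in E10, overnight at 37 °C/5% CO2, DPBS wash, then exposed to graded compound concentrations for 72 h. MTT added for 3 h, formazan dissolved in DMSO, absorbance read at 570 nm. CC50 (50% cell death) by Reed–Muench.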

[2] = Selectivity ratio of CC50 for MDCK cells to EC50 for Influenza A virus (A/WSN/33); type: toxicity; conditions: dog, read-out: Ratio CC50/EC50
Outline: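 SI is calculated as CC50 (MDCK, 72 h MTT) divided by EC50 (72 h crystal-violet CPE assay in MDCK).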

[3] = system: Influenza A virus; assay: Antiviral activity against Influenza A virus (A/WSN/33) infected in MDCK cells assessed as reduction in virus-induced cytopathic effect after 72 hrs by crystal violet-staining based assay; type: functional, organism-based; conditions: A/WSN/1933(H1N1)
Outline: (§2)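 Cells seeded at 2 × 10^4/well in E10 (DMEM, 10% FBS), 16–24 h at 37 °C/5% CO2, washed with DPBS, then infected at nine-fold TCID50 with or without serial compound concentrations. Influenza is run in MDCK and enterovirus/rhinovirus in RD. Incubated 72 h, fixed in 4% paraformaldehyde, stained with 0.1% crystal violet, and read for cell density. EC50 = 50% CPE inhibition by Reed–Muench; mean ± S.D. of at least three runs.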

[4] = system: Enterovirus; assay: Antiviral activity against Rhinovirus 71903 infected in human RD cells after 72 hrs by crystal violet-staining based assay; type: functional, organism-based; conditions: Enterovirus, 71903, RD; outline: as §2
[5] = system: enterovirus D68; assay: Antiviral activity against Enterovirus D68 TW/2795/2014 clade B3 infected in human RD cells after 72 hrs by crystal violet-staining based assay; type: functional, organism-based; conditions: Enterovirus D, TW/2795/2014 clade B3, RD; outline: as §2
[6] = system: Enterovirus A71; assay: Antiviral activity against Enterovirus A71 TW/4643/1998 infected in human RD cells after 72 hrs by crystal violet-staining based assay; type: functional, organism-based; conditions: Enterovirus A, TW/4643/1998, RD; outline: as §2
[7] = system: Influenza A virus; assay: Antiviral activity against Influenza A virus A/TW/3446/02 (H3N2) infected in MDCK cells after 72 hrs by crystal violet-staining based assay; type: functional, organism-based; outline: as §2
[8] = system: Influenza A virus; assay: Antiviral activity against Influenza A virus (A/WSN/33) infected in MDCK cells at 1 uM added at -1 hrs to 9 hrs post infection and measured after 9 hrs by plaque assay; type: functional, organism-based; conditions: A/WSN/1933(H1N1)
Outline: (§3)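 MDCK monolayers exposed to compound (1 or 10 μM) over windows of −3, −1, 0, 3 or 6 to 9 h pi. A/WSN/33 adsorbed at MOI 0.1 from −1 to 0 h, then removed with a PBS wash. Supernatant taken at 9 h pi and titred by plaque assay, normalised to virus-only (100%). Average of three independent experiments.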

[9] = Selectivity ratio of CC50 for MDCK cells to EC50 for Influenza A virus A/TW/3446/02 (H3N2); type: toxicity; conditions: dog, read-out: Ratio CC50/EC50
Outline: (§4)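 MDCK cells (2 × 10^4/well, E10, 16–24 h) infected at nine-fold TCID50 with compound for 72 h, 37 °C, 5% CO2. Cells were fixed in 4% paraformaldehyde and stained with crystal violet; EC50 is from Reed–Muench. For CC50, cells had compound alone for 72 h, then MTT 3 h, DMSO, A570, Reed–Muench. SI = CC50/EC50; three independent experiments.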

[10] = system: Influenza A virus; assay: Antiviral activity against pandemic Influenza A virus A/TW/2235/09 (H1N1) SO4 infected in MDCK cells after 72 hrs by crystal violet-staining based assay; type: functional, organism-based; conditions: A/TW/2235/09 (H1N1) SO4, MDCK; outline: as §2
[11] = Selectivity ratio of CC50 for human RD cells to EC50 for Enterovirus A71 TW/4643/1998; type: toxicity; conditions: read-out: Ratio CC50/EC50
Outline: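 RD cells (2 × 10^4/well, DMEM 10% FBS, 16–24 h) infected with enterovirus at nine-fold TCID50 with compound, 72 h, 37 °C, 5% CO2. Cells were fixed in 4% paraformaldehyde, stained with 0.1% crystal violet, and EC50 taken by Reed–Muench. CC50 came from 72 h exposure of uninfected RD cells, MTT 3 h, A570, Reed–Muench. SI = CC50/EC50; three independent experiments.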

[12] = biological target: Hemagglutinin (Influenza A virus) (UniProt B4URE7); assay: Inhibition Influenza A virus (A/WSN/33) HA infected in guinea pig RBC assessed as reduction in hemagglutination at serial dilution from 50 uM after 1 hr by HAI assay; conditions: Influenza A virus (A/WSN/1933(H1N1))
Hemagglutinin (Influenza A virus), sequence (B4URE7 as listed by the source): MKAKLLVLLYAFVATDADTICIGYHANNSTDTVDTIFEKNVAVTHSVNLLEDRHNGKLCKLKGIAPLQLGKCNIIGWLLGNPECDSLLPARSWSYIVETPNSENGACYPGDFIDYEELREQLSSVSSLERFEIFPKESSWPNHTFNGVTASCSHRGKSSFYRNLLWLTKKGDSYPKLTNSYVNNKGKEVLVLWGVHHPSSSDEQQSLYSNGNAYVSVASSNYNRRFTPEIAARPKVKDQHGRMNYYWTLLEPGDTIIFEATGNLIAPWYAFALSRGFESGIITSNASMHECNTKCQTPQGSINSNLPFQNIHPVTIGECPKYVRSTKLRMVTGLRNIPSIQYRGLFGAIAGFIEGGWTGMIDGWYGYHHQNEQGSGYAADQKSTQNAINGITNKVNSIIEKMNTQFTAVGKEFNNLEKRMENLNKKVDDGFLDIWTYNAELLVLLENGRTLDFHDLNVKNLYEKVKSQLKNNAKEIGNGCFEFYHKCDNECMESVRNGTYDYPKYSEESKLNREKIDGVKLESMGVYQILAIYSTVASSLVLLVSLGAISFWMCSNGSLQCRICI
Outline: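 Virus titrated on 0.5% guinea pig RBCs to define 1 HA unit; 4 HA units used. Compound two-fold serially diluted from 50 µM and mixed with virus for 30 min at room temperature, or tested without virus for direct agglutination. 0.5% RBCs then added and agglutination scored after 1 h. DMSO/RBC-only and virus-only controls included.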

[13] = system: Influenza A virus; assay: Inhibition of viral protein sub-cellular distribution in Influenza A virus (A/WSN/33) infected in MDCK cells assessed as reduction in M1 protein distribution to cytoplasm at 1 uM measured after 9 hrs post infection by IF-staining based microscopy; type: functional, organism-based; conditions: A/WSN/1933(H1N1)
Outline: (§5)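 MDCK cells grown on coverslips (2 × 10^5/well, 16 h), infected at MOI 0.1 for 1 h, washed, then kept in E0 with test compound (1 or 10 μM) or LMB 10 nM; DMSO 0.05% as mock. Fixed at 9 h pi in 4% paraformaldehyde and immunostained for M1, NP, NS2 or PA (1:50), with Hoechst nuclear stain. Viewed by confocal microscopy at 63×. NP nuclear/cytoplasmic intensity ratio quantified; three independent experiments.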

[14] = system: MDCK; assay: Inhibition of CRM1 in MDCK cells infected with Influenza A virus (A/WSN/33) assessed as reduction in CRM1-mediated viral protein nuclear export by measuring reduction in NP protein distribution to cytoplasm at 1 uM measured after 9 hrs post infection by IF-staining based microscopy; type: cell-based; conditions: Canis lupus familiaris; outline: as §5
[15] = Selectivity ratio of CC50 for MDCK cells to EC50 for pandemic Influenza A virus A/TW/2235/09 (H1N1) SO4; type: toxicity; conditions: dog, read-out: Ratio CC50/EC50; outline: as §4
[16] = Cytotoxicity against human RD cells assessed as cell death after 72 hrs by MTT assay; type: cell-based; outline: as §1
[17] = system: Enterovirus; assay: Antiviral activity against Rhinovirus 71803 infected in human RD cells after 72 hrs by crystal violet-staining based assay; type: functional, organism-based; conditions: Enterovirus, 71803, RD; outline: as §2
[18] = system: Influenza A virus; assay: Antiviral activity against Influenza A virus (A/WSN/33) infected in MDCK cells at 1 uM added at 3 hrs to 9 hrs post infection and measured after 9 hrs by plaque assay; type: functional, organism-based; conditions: A/WSN/1933(H1N1); outline: as §3

Compound	CC50 at 72 h [1] [µM]	selectivity ratio [2]	EC50 [3] [µM]	also measured
C=C(CC(=O)Nc1ccc(Br)cc1F)C(=O)Nc1ccc(Br)cc1F	> 110	> 111	0.99	–
C=C(CC(=O)Nc1cc(OC)ccc1F)C(=O)Nc1cc(OC)ccc1F	> 110	> 229	0.48	–
C=C(CC(=O)NCc1ccc(F)cc1F)C(=O)NCc1ccc(F)cc1F	> 110	–	> 50	–
C=C(CC(=O)Nc1ccc(F)cc1C(F)(F)F)C(=O)O	> 110	–	> 50	–
C=C(CC(=O)Nc1ccc(F)cc1F)C(=O)O	> 110	–	> 50	–
C=C(CC(=O)Nc1ccc(F)cc1Br)C(=O)Nc1ccc(F)cc1Br	> 110	> 42	2.59	–
C=C(CC(=O)Nc1cc(F)ccc1C(F)(F)F)C(=O)O	> 110	–	> 50	–
C=C(CC(=O)Nc1ccc(C(F)(F)F)cc1F)C(=O)O	> 110	–	> 50	–
C=C(CC(=O)Nc1cc(F)ccc1F)C(=O)Nc1cc(F)ccc1F	32.8	26	1.26	–
C=C(CC(=O)Nc1cccc(C(F)(F)F)c1)C(=O)O	> 110	–	> 50	–
C=C(CC(=O)Nc1ccc(C(F)(F)F)cc1F)C(=O)Nc1ccc(C(F)(F)F)cc1F	> 110	> 785	0.14	EC50 [4]: > 50 µM; EC50 [5]: > 50 µM; EC50 [6]: 6.69 µM; EC50 [7]: 0.96 µM; Activity [8]: Active; selectivity ratio [9]: > 114; EC50 [10]: 1.62 µM; selectivity ratio [11]: 1; inhibition [12]: inactive; inhibition [13]: inactive; inhibition [14]: Active; selectivity ratio [15]: > 67; CC50 at 72 h [16]: 9.31 µM; EC50 [17]: > 50 µM; Activity [18]: Active
C=C(CC(=O)Nc1ccc(Cl)cc1F)C(=O)Nc1ccc(Cl)cc1F	> 110	> 164	0.67	–
C=C(CC(=O)Nc1cc(C(F)(F)F)ccc1F)C(=O)O	> 110	–	> 50	–
